Reference: PMC4201344 (ACS Chemical Biology, 2014)

How the values were obtained:
Assay in all cases: two-electrode voltage clamp, Xenopus laevis oocytes
Assay type in all cases: cell-based, C. elegans
GluClβ L9′V = GluClβ L9′V (Caenorhabditis elegans, UniProt Q17328, L286V); settings: glutamate
Procedure, shortened: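 C. elegans GluClβ (mammalian codon-optimised) in pGEMhe, mutated by QuikChange; T7 mRNA. […] Voltage clamp at −60 mV in Ca-free ND96, pH 7.5. […] Peak currents taken from baseline, normalised, averaged per concentration, and fit to Hill equation (EC50, nH).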

GluClβ T6′S, Q174A = GluClβ T6′S, Q174A (Caenorhabditis elegans, UniProt Q17328, Q200A/T283S); settings: glutamate
GluClβ T6′S, Q174A, sequence (Q17328 23-434 Q200A/T283S): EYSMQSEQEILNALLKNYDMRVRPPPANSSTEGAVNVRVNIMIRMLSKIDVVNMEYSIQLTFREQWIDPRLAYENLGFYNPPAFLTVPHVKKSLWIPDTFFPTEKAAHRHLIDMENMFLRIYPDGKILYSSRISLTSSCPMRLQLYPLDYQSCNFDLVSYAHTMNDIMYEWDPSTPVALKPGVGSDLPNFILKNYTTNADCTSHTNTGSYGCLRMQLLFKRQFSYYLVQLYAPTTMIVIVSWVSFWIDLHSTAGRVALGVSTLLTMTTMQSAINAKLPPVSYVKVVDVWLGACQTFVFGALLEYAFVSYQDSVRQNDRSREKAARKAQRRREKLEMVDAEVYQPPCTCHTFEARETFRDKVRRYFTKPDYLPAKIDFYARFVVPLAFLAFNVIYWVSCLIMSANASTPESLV

GluClβ T6′S, Q174A/Y206F = molecular target: T1, GluClβ T6′S, Q174A/Y206F (Caenorhabditis elegans, UniProt Q17328, Q200A/T283S/Y232F)
T1 sequence (Q17328 23-434 Q200A/Y232F/T283S): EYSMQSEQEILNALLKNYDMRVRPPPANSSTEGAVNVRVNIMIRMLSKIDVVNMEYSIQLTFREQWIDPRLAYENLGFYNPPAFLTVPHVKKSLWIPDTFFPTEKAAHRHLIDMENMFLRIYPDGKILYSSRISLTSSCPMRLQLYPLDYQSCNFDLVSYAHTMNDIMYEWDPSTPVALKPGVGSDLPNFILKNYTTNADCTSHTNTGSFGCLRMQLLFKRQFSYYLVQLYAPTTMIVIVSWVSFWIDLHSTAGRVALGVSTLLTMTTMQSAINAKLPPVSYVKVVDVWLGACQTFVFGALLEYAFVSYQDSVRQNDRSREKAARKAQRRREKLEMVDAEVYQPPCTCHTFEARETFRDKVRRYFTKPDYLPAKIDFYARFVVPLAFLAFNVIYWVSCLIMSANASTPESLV

GluClβ L9′V, sequence (Q17328 23-434 L286V): as the sequence (Q17328 23-434 Q200A/T283S) above, with A178Q, S261T, L264V counted along it

- EC50 (GluClβ L9′V): no response
- EC50 (GluClβ T6′S, Q174A): 110 ± 10 µM
- Hill (GluClβ T6′S, Q174A): 2.4 ± 0.2
- EC50 (GluClβ T6′S, Q174A/Y206F; glutamate): 920 ± 40 µM
- Hill (GluClβ T6′S, Q174A/Y206F; glutamate): 2.2 ± 0.2
- Ω (GluClβ T6′S, Q174A/Y206F; mutant cycle analysis Q174A, Y206F): 0.67
- ΔΔG (GluClβ T6′S, Q174A/Y206F; mutant cycle analysis Q174A/Y206F): 0.23 kcal/mol
Structure (SMILES): N[C@@H](CCC(=O)O)C(=O)O [glutamate]
